# Assay results reported in ChEMBL document CHEMBL3244146, “Pyranenamines: a new series of antiallergic compounds” (1979).
# Assays:
# Rattus norvegicus [1] = assay: Antiallergic activity in rat assessed as inhibition of egg albumin-induced passive cutaneous anaphylaxis at 10 mg/kg, iv treated for 30 secs followed by egg albumin-challenge measured after 30 mins relative to control; assay type: functional; conditions: 0.5 h
# Rattus norvegicus [2] = assay: Antiallergic activity in rat assessed as inhibition of egg albumin-induced passive cutaneous anaphylaxis at 5 mg/kg, iv treated for 30 secs followed by egg albumin-challenge measured after 30 mins relative to control; assay type: functional; conditions: 0.5 h
# Rattus norvegicus [3] = assay: Antiallergic activity in iv dosed rat assessed as inhibition of egg albumin-induced passive cutaneous anaphylaxis treated for 30 secs followed by egg albumin-challenge measured after 30 mins; assay type: functional; conditions: 0.5 h, read-out: ID50 (the source's name)
# Rattus norvegicus [4] = assay: Antiallergic activity in rat assessed as inhibition of egg albumin-induced passive cutaneous anaphylaxis at 25 mg/kg, po treated for 15 mins followed by egg albumin-challenge measured after 30 mins relative to control; assay type: functional
# Procedure, shortened: (§1)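 Oral PCA in rats: intradermal antiserum at four back sites (dose giving ~12×12 mm wheal), compound po 48 h later, 15 min before iv challenge with 0.5 mL saline containing 5 mg Evans blue plus 5 mg egg albumin; skin bluing read 30 min after challenge on two axes per wheal; six rats per dose versus ≥6 vehicle controls; percent inhibition from mean wheal size, one-sided t test.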
# Rattus norvegicus [5] = assay: Antiallergic activity in rat assessed as inhibition of egg albumin-induced passive cutaneous anaphylaxis at 0.5 mg/kg, iv treated for 30 secs followed by egg albumin-challenge measured after 30 mins relative to control; assay type: functional; conditions: 0.5 h
# Rattus norvegicus [6] = assay: Antiallergic activity in po dosed rat assessed as inhibition of egg albumin-induced passive cutaneous anaphylaxis treated for 15 mins followed by egg albumin-challenge measured after 30 mins; assay type: functional; conditions: read-out: ID50 (the source's name); procedure, shortened: as §1
# [7] = Antiallergic activity in passively sensitized rhesus monkey lungs assessed as inhibition of antigen-induced slow reacting substance of anaphylaxis release at 1 x 10^-5 M relative to control; assay type: functional, Macaca mulatta, Lung
# Procedure, shortened: (§2)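 Passively sensitized fragmented lung from a young adult male rhesus monkey, challenged with IgE-antihuman IgE; histamine release measured fluorometrically and SRS-A estimated by guinea pig ileum bioassay; inhibition relative to control; replicates given as number of separate lung preparations.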
# [8] = Antiallergic activity in passively sensitized rhesus monkey lungs assessed as inhibition of antigen-induced histamine release at 1 x 10^-4 M by fluorometric analysis relative to control; assay type: functional, Macaca mulatta, Lung; procedure, shortened: as §2
# [9] = Antiallergic activity in passively sensitized rhesus monkey lungs assessed as inhibition of antigen-induced histamine release at 1 x 10^-5 M by fluorometric analysis relative to control; assay type: functional, Macaca mulatta, Lung; procedure, shortened: as §2
# [10] = Antiallergic activity in passively sensitized rhesus monkey lungs assessed as inhibition of antigen-induced slow reacting substance of anaphylaxis release at 1 x 10^-4 M relative to control; assay type: functional, Macaca mulatta, Lung; procedure, shortened: as §2
SMILES,ED50 (Rattus norvegicus [3]) [mg/kg],inhibition in vivo at 25 mg/kg (Rattus norvegicus [4]) [%],also measured
CC(=O)C1=C(O)/C(=C(\C)Nc2ccccc2)C(=O)OC1=O,,,inhibition in vivo at 10 mg/kg (Rattus norvegicus [1]): 76%
CC(=O)C1=C(O)/C(=C(\C)Nc2ccccc2Cl)C(=O)OC1=O,,,inhibition in vivo at 10 mg/kg (Rattus norvegicus [1]): 36%
CC(=O)C1=C(O)/C(=C(\C)Nc2cccc(Cl)c2)C(=O)OC1=O,,,inhibition in vivo at 10 mg/kg (Rattus norvegicus [1]): 74%
CC(=O)C1=C(O)/C(=C(\C)Nc2ccc(Cl)cc2)C(=O)OC1=O,,,inhibition in vivo at 10 mg/kg (Rattus norvegicus [1]): 84%
CC(=O)C1=C(O)/C(=C(\C)Nc2ccc(F)cc2)C(=O)OC1=O,,,inhibition in vivo at 10 mg/kg (Rattus norvegicus [1]): 54%
CC(=O)C1=C(O)/C(=C(\C)Nc2ccc([N+](=O)[O-])cc2)C(=O)OC1=O,,,inhibition in vivo at 10 mg/kg (Rattus norvegicus [1]): 17%
CCOC(=O)c1ccccc1N/C(C)=C1\C(=O)OC(=O)C(C(C)=O)=C1O,,,inhibition in vivo at 5 mg/kg (Rattus norvegicus [2]): 18%
COC(=O)c1ccc(N/C(C)=C2\C(=O)OC(=O)C(C(C)=O)=C2O)cc1,,,inhibition in vivo at 5 mg/kg (Rattus norvegicus [2]): 6%
CC(=O)C1=C(O)/C(=C(\C)Nc2ccc(C)cc2)C(=O)OC1=O,,,inhibition in vivo at 10 mg/kg (Rattus norvegicus [1]): 33%
CC(=O)C1=C(O)/C(=C(\C)Nc2ccccc2O)C(=O)OC1=O,2.8,-12,
CC(=O)C1=C(O)/C(=C(\C)Nc2cccc(O)c2)C(=O)OC1=O,1.6,0,
CCCC(=O)Oc1ccc(N/C(C)=C2\C(=O)OC(=O)C(C(C)=O)=C2O)cc1,1.5,,
CCCCC(=O)Oc1ccc(N/C(C)=C2\C(=O)OC(=O)C(C(C)=O)=C2O)cc1,,36,inhibition in vivo at 0.5 mg/kg (Rattus norvegicus [5]): 34%
CCCCCC(=O)Oc1ccc(N/C(C)=C2\C(=O)OC(=O)C(C(C)=O)=C2O)cc1,12.1,,
COc1ccc(N/C(C)=C2\C(=O)OC(=O)C(C(C)=O)=C2O)cc1,,,inhibition in vivo at 5 mg/kg (Rattus norvegicus [2]): 27%
CC(=O)C1=C(O)/C(=C(\C)Nc2ccc(OCC(=O)O)cc2)C(=O)OC1=O,0.5,2,
CC(=O)C1=C(O)/C(=C(\C)Nc2ccc(S)cc2)C(=O)OC1=O,1.9,,
CC(=O)C1=C(O)/C(=C(\C)Nc2ccccc2N)C(=O)OC1=O,27.5,,
CC(=O)C1=C(O)/C(=C(\C)Nc2cccc(N)c2)C(=O)OC1=O,0.3,,
CC(=O)C1=C(O)/C(=C(\C)Nc2ccc(N)cc2)C(=O)OC1=O,,23,inhibition in vivo at 0.5 mg/kg (Rattus norvegicus [5]): 58%

SMILES,ED50 (Rattus norvegicus [3]) [mg/kg],inhibition in vivo at 25 mg/kg (Rattus norvegicus [4]) [%],also measured
CC(=O)C1=C(O)/C(=C(\C)Nc2cccc(NC(=N)N)c2)C(=O)OC1=O.O=[N+]([O-])O,0.9,-7,
CC(=O)C1=C(O)/C(=C(\C)Nc2ccccc2NC=O)C(=O)OC1=O,,31,inhibition in vivo at 0.5 mg/kg (Rattus norvegicus [5]): 52%
CC(=O)C1=C(O)/C(=C(\C)Nc2ccc(NC=O)cc2)C(=O)OC1=O,,-6,inhibition in vivo at 0.5 mg/kg (Rattus norvegicus [5]): 49%
CC(=O)Nc1ccc(N/C(C)=C2\C(=O)OC(=O)C(C(C)=O)=C2O)cc1,,,inhibition in vivo at 5 mg/kg (Rattus norvegicus [2]): 19%
CC(=O)C1=C(O)/C(=C(\C)Nc2cccc(NC(N)=O)c2)C(=O)OC1=O,,6,inhibition in vivo at 0.5 mg/kg (Rattus norvegicus [5]): 45%
CC(=O)C1=C(O)/C(=C(\C)Nc2ccc(NC(N)=O)cc2)C(=O)OC1=O,,-17,inhibition in vivo at 0.5 mg/kg (Rattus norvegicus [5]): 38%
CCC(=O)Nc1cccc(N/C(C)=C2\C(=O)OC(=O)C(C(C)=O)=C2O)c1,0.2,70,
CCC(=O)Nc1ccc(N/C(C)=C2\C(=O)OC(=O)C(C(C)=O)=C2O)cc1,1.6,,
CC(=O)C1=C(O)/C(=C(\C)Nc2cccc(NC(=O)C(C)C)c2)C(=O)OC1=O,,46,inhibition in vivo at 0.5 mg/kg (Rattus norvegicus [5]): 72%
CC(=O)CCC(=O)Nc1cccc(N/C(C)=C2\C(=O)OC(=O)C(C(C)=O)=C2O)c1,0.4,,
CC(=O)C1=C(O)/C(=C(\C)Nc2cccc(NS(=O)(=O)c3ccccc3)c2)C(=O)OC1=O,1.3,7,
CC(=O)C1=C(O)/C(=C(\C)Nc2cccc(NS(N)(=O)=O)c2)C(=O)OC1=O,,13,inhibition in vivo at 0.5 mg/kg (Rattus norvegicus [5]): 45%
CC(=O)C1=C(O)/C(=C(\C)Nc2ccc(NS(N)(=O)=O)cc2)C(=O)OC1=O,0.3,10,
CCOC(=O)Nc1cccc(N/C(C)=C2\C(=O)OC(=O)C(C(C)=O)=C2O)c1,0.4,,
CC(=O)C1=C(O)/C(=C(\C)Nc2cc(N)cc(N)c2)C(=O)OC1=O,0.5,,ED50 (Rattus norvegicus [6]): 0.9 mg/kg
CC(=O)C1=C(O)/C(=C(\C)Nc2cccc(NC(=O)C(=O)C(=O)O)c2)C(=O)OC1=O,0.03,21,
CC(=O)C1=C(O)/C(=C(\C)Nc2cccc(NC(=O)C(O)CO)c2)C(=O)OC1=O (stereo not given),0.05,55,
CC(=O)C1=C(O)/C(=C(\C)Nc2ccc(Cl)c(Cl)c2)C(=O)OC1=O,,,inhibition in vivo at 10 mg/kg (Rattus norvegicus [1]): 10%
CC(=O)Nc1cc(O)cc(N/C(C)=C2\C(=O)OC(=O)C(C(C)=O)=C2O)c1,0.02,2,inhibition (INH) [7]: 6%; inhibition (INH) [8]: 57%; inhibition (INH) [9]: 17%; inhibition (INH) [10]: 22%
CC(=O)Nc1cc(N)cc(N/C(C)=C2\C(=O)OC(=O)C(C(C)=O)=C2O)c1,0.1,11,inhibition (INH) [8]: 17%; inhibition (INH) [10]: 8%

SMILES,ED50 (Rattus norvegicus [3]) [mg/kg],inhibition in vivo at 25 mg/kg (Rattus norvegicus [4]) [%],also measured
CCCC(=O)Nc1cc(NC(=O)CCC)cc(N/C(C)=C2\C(=O)OC(=O)C(C(C)=O)=C2O)c1,0.05,7,
CCOC(=O)Nc1cc(NC(=O)OCC)cc(N/C(C)=C2\C(=O)OC(=O)C(C(C)=O)=C2O)c1,0.25,-18,
CCOC(=O)C(=O)Nc1cc(NC(=O)C(=O)OCC)cc(N/C(C)=C2\C(=O)OC(=O)C(C(C)=O)=C2O)c1,0.03,,ED50 (Rattus norvegicus [6]): 6.5 mg/kg
CC(=O)C1=C(O)/C(=C(\C)Nc2cc(NC(=O)C(=O)O)cc(NC(=O)C(=O)O)c2)C(=O)OC1=O,0.05,,ED50 (Rattus norvegicus [6]): 19 mg/kg
CC(=O)C1=C(O)/C(=C(\C)Nc2cc(O)c(O)c(O)c2)C(=O)OC1=O,0.4,-3,
CC(=O)C1=C(O)/C(=C(\C)Nc2c(Cl)cccc2Cl)C(=O)OC1=O,,,inhibition in vivo at 10 mg/kg (Rattus norvegicus [1]): 3%
CC(=O)Nc1ccc(O)c(N/C(C)=C2\C(=O)OC(=O)C(C(C)=O)=C2O)c1,,4,inhibition in vivo at 0.5 mg/kg (Rattus norvegicus [5]): 40%
CC(=O)C1=C(O)/C(=C(\C)Nc2cc(O)ccc2N)C(=O)OC1=O,,,inhibition in vivo at 5 mg/kg (Rattus norvegicus [2]): 47%
COc1ccc(N(C)/C(C)=C2\C(=O)OC(=O)C(C(C)=O)=C2O)cc1,,,inhibition in vivo at 5 mg/kg (Rattus norvegicus [2]): 37%
CC(=O)C1=C(O)/C(=C(\C)N(C)c2ccc(O)cc2)C(=O)OC1=O,,,inhibition in vivo at 5 mg/kg (Rattus norvegicus [2]): 42%
CC(=O)C1=C(O)/C(=C(\C)N)C(=O)OC1=O,,,inhibition in vivo at 5 mg/kg (Rattus norvegicus [2]): 17%
CC(=O)c1c(O)oc(=O)c(C(C)=O)c1O,14,,
CCC(=O)c1c(O)oc(=O)c(C(=O)CC)c1O,,,inhibition in vivo at 10 mg/kg (Rattus norvegicus [1]): 39%
CCCC(=O)c1c(O)oc(=O)c(C(=O)CCC)c1O,,,inhibition in vivo at 10 mg/kg (Rattus norvegicus [1]): 3%
CCCCC(=O)c1c(O)oc(=O)c(C(=O)CCCC)c1O,,,inhibition in vivo at 10 mg/kg (Rattus norvegicus [1]): 69%
CC(C)CC(=O)c1c(O)oc(=O)c(C(=O)CC(C)C)c1O,,,inhibition in vivo at 10 mg/kg (Rattus norvegicus [1]): 23%
CCCCCC(=O)c1c(O)oc(=O)c(C(=O)CCCCC)c1O,6,,
CCCCCCC(=O)c1c(O)oc(=O)c(C(=O)CCCCCC)c1O,,,inhibition in vivo at 10 mg/kg (Rattus norvegicus [1]): 27%
